# In ChEMBL document CHEMBL2407075, “Sulphonamido-quinoxalines: search for anticancer agent” (Eur J Med Chem, 2013):
# Experiments:
# Assay type in all cases: functional
# SK-OV-3 [1] = assay: Growth inhibition of human SKOV3 cells assessed as cell growth at 10^-4 M after 48 hrs by sulforhodamine B assay; details: SK-OV-3, 48 h, read-out: Activity
# LOX IMVI = assay: Growth inhibition of human LOXIMVI cells assessed as cell growth at 10^-4 M after 48 hrs by sulforhodamine B assay; details: read-out: Activity
# NCI-H522 = assay: Growth inhibition of human NCI-H522 cells assessed as cell growth at 10^-4 M after 48 hrs by sulforhodamine B assay; details: NCI-H522, 48 h, read-out: Activity
# [2] = Growth inhibition of human EKVX cells assessed as cell growth at 10^-4 M after 48 hrs by sulforhodamine B assay; details: read-out: Activity
# Method in brief: (§1)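 Five-dose NCI-60 run (0.01, 0.1, 1, 10 and 100 µM, as 10-fold dilutions from a DMSO stock made at 400× the top final level). Cells were grown in RPMI 1640 with 5% FBS and 2 mM glutamine and plated for 24 h. They were then exposed for 48 h at 37 °C and 5% CO2. TCA fixation was followed by SRB staining with A515 read-out. Percent growth was taken relative to time-zero and control plates.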
# MCF7 [3] = assay: Growth inhibition of human MCF7 cells assessed as cell growth at 10^-5 M after 48 hrs by sulforhodamine B assay; details: MCF7, 48 h, read-out: Activity
# SF-539 = assay: Growth inhibition of human SF539 cells assessed as cell growth at 10^-5 M after 48 hrs by sulforhodamine B assay; details: SF-539, 48 h, read-out: Activity
# MOLT-4 [4] = assay: Growth inhibition of human MOLT4 cells assessed as cell growth at 10^-5 M after 48 hrs by sulforhodamine B assay; details: MOLT-4, 48 h, read-out: Activity
# K562 = assay: Growth inhibition of human K562 cells assessed as cell growth at 10^-5 M after 48 hrs by sulforhodamine B assay; details: K562, 48 h, read-out: Activity
# SNB-19 [5] = assay: Growth inhibition of human SNB19 cells assessed as cell growth at 10^-6 M after 48 hrs by sulforhodamine B assay; details: SNB-19, 48 h, read-out: Activity
# ACHN = assay: Growth inhibition of human ACHN cells assessed as cell growth at 10^-7 M after 48 hrs by sulforhodamine B assay; details: read-out: Activity; method in brief: as §1
# OVCAR-3 = assay: Growth inhibition of human OVCAR3 cells assessed as cell growth at 10^-7 M after 48 hrs by sulforhodamine B assay; details: OVCAR-3, 48 h, read-out: Activity
# NCI-H226 [6] = assay: Growth inhibition of human NCI-H226 cells assessed as cell growth at 10^-7 M after 48 hrs by sulforhodamine B assay; details: NCI-H226, 48 h, read-out: Activity
# MOLT-4 [7] = assay: Growth inhibition of human MOLT4 cells assessed as cell growth at 10^-7 M after 48 hrs by sulforhodamine B assay; details: MOLT-4, 48 h, read-out: Activity
# MCF7 [8] = assay: Growth inhibition of human MCF7 cells assessed as cell growth at 10^-8 M after 48 hrs by sulforhodamine B assay; details: MCF7, 48 h, read-out: Activity
# SK-OV-3 [9] = assay: Growth inhibition of human SKOV3 cells assessed as cell growth at 10^-8 M after 48 hrs by sulforhodamine B assay; details: SK-OV-3, 48 h, read-out: Activity
# OVCAR-8 = assay: Growth inhibition of human OVCAR8 cells assessed as cell growth at 10^-8 M after 48 hrs by sulforhodamine B assay; details: OVCAR-8, 48 h, read-out: Activity
# OVCAR-5 [10] = assay: Growth inhibition of human OVCAR5 cells assessed as cell growth at 10^-8 M after 48 hrs by sulforhodamine B assay; details: OVCAR-5, 48 h, read-out: Activity
# M14 = assay: Growth inhibition of human M14 cells assessed as cell growth at 10^-8 M after 48 hrs by sulforhodamine B assay; details: M14, 48 h, read-out: Activity
# HOP-62 = assay: Growth inhibition of human HOP62 cells assessed as cell growth at 10^-8 M after 48 hrs by sulforhodamine B assay; details: HOP-62, 48 h, read-out: Activity
# Method in brief: (§2)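 Five-dose screen at NCI. Cells in RPMI 1640 with 5% FBS and 2 mM L-glutamine, seeded at 5000–40,000 cells/well and grown 24 h at 37 °C, 5% CO2 before dosing, with time-zero plates TCA-fixed. Drug diluted from DMSO stock to 0.01, 0.1, 1, 10 and 100 µM final, 48 h. Cells fixed with cold TCA (10% final), stained with 0.4% SRB and read at 515 nm. Percent growth from Tz, control and test absorbances; GI50, TGI and LC50 from dose-response curves.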
# PC-3 = assay: Growth inhibition of human PC3 cells after 48 hrs by sulforhodamine B assay; details: PC-3, 48 h; for CC50: read-out: LC50 (the source's name)
# Method in brief: (§3)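 Adherent cells in RPMI 1640 with 5% FBS and 2 mM L-glutamine were plated at 5000–40,000 cells/well and grown 24 h. Five concentrations (0.01–100 µM, DMSO stock) were added for 48 h at 37 °C. Cells were fixed with cold TCA (10% final) and stained with SRB, read at 515 nm. GI50 came from log concentration–growth curves against time-zero and control plates.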
# OVCAR-5 [11] = assay: Growth inhibition of human OVCAR5 cells after 48 hrs by sulforhodamine B assay; details: OVCAR-5, 48 h; for CC50: read-out: LC50 (the source's name); method in brief: as §3
# UACC-62 = assay: Growth inhibition of human UACC62 cells after 48 hrs by sulforhodamine B assay; details: UACC-62, 48 h, read-out: LC50 (the source's name)
# SNB-19 [12] = assay: Growth inhibition of human SNB19 cells after 48 hrs by sulforhodamine B assay; details: SNB-19, 48 h; for CC50: read-out: LC50 (the source's name); method in brief: as §3
# SNB-75 = assay: Growth inhibition of human SNB75 cells after 48 hrs by sulforhodamine B assay; details: SNB-75, 48 h; for CC50: read-out: LC50 (the source's name)
# Method in brief: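 Five-dose NCI 60 screen at 0.01, 0.1, 1, 10 and 100 µM, 48 h exposure after 24 h preincubation, in RPMI 1640 with 5% FBS and 2 mM glutamine. Fixed with TCA (10% final for adherent cells, 16% for suspension cells), stained with SRB, A515 read. Percent growth uses time-zero (Tz), control and treated plates. GI50, TGI and LC50 are read from the dose-response curves.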
# HCT-116 = assay: Growth inhibition of human HCT116 cells after 48 hrs by sulforhodamine B assay; details: HCT-116, 48 h; for CC50: read-out: LC50 (the source's name); method in brief: as §2
# NCI-H226 [13] = assay: Growth inhibition of human NCI-H226 cells after 48 hrs by sulforhodamine B assay; details: NCI-H226, 48 h, read-out: LC50 (the source's name); method in brief: as §3
# MOLT-4 [14] = assay: Growth inhibition of human MOLT4 cells after 48 hrs by sulforhodamine B assay; details: MOLT-4, 48 h; for CC50: read-out: LC50 (the source's name)
# Method in brief: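 Leukemia suspension cells in RPMI 1640 with 5% FBS and 2 mM L-glutamine were plated at 5000–40,000 cells/well and grown 24 h. Five concentrations (0.01–100 µM) were given for 48 h at 37 °C. Settled cells were fixed with 80% TCA (16% final) and SRB-stained, read at 515 nm. GI50 came from dose–response curves against time-zero and control plates.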
Structure (SMILES),growth at 100 µM (SK-OV-3 [1]) [%],growth at 100 µM (LOX IMVI) [%],growth at 100 µM (NCI-H522) [%],growth at 100 µM [2] [%],growth at 10 µM (MCF7 [3]) [%],growth at 10 µM (SF-539) [%],growth at 10 µM (MOLT-4 [4]) [%],growth at 10 µM (K562) [%],growth at 1 µM (SNB-19 [5]) [%],growth at 0.1 µM (ACHN) [%],growth at 0.1 µM (OVCAR-3) [%],growth at 0.1 µM (NCI-H226 [6]) [%],growth at 0.1 µM (MOLT-4 [7]) [%],growth at 0.01 µM (MCF7 [8]) [%],growth at 0.01 µM (SK-OV-3 [9]) [%],growth at 0.01 µM (OVCAR-8) [%],growth at 0.01 µM (OVCAR-5 [10]) [%],growth at 0.01 µM (M14) [%],growth at 0.01 µM (HOP-62) [%],GI50 (PC-3) [µM],also measured
O=S(=O)(Nc1ccc(Cl)cc1)c1ccc2nc(-c3ccccc3)c(-c3ccccc3)nc2c1,65,66,67,65,-16,5,-39,11,89,95,97,99,94,95,95,96,95,95,96,1.47,CC50 (PC-3): > 100 µM; TGI (OVCAR-5 [11]): > 100 µM; CC50 (OVCAR-5 [11]): > 100 µM; CC50 (UACC-62): > 100 µM; TGI (SNB-19 [12]): > 100 µM; CC50 (SNB-19 [12]): > 100 µM; GI50 (SNB-75): 2.12 µM; TGI (SNB-75): > 100 µM; CC50 (SNB-75): > 100 µM; TGI (HCT-116): > 100 µM; CC50 (HCT-116): > 100 µM; CC50 (NCI-H226 [13]): > 100 µM; CC50 (MOLT-4 [14]): > 100 µM
O=S(=O)(Nc1ccccn1)c1ccc2nc(-c3ccccc3)c(-c3ccccc3)nc2c1,37,57,31,50,-22,7,-29,9,87,98,92,95,95,95,97,100,93,96,96,1.39,CC50 (PC-3): > 100 µM; TGI (OVCAR-5 [11]): > 100 µM; CC50 (OVCAR-5 [11]): > 100 µM; CC50 (UACC-62): > 100 µM; TGI (SNB-19 [12]): > 100 µM; CC50 (SNB-19 [12]): > 100 µM; GI50 (SNB-75): 2.23 µM; TGI (SNB-75): > 100 µM; CC50 (SNB-75): > 100 µM; GI50 (HCT-116): 2.17 µM; TGI (HCT-116): > 100 µM; CC50 (HCT-116): > 100 µM; CC50 (NCI-H226 [13]): > 100 µM; GI50 (MOLT-4 [14]): 1.89 µM; CC50 (MOLT-4 [14]): > 100 µM
